From ChEMBL document CHEMBL2331413, “Novel in vivo active anti-malarials based on a hydroxy-ethyl-amine scaffold” (Bioorg Med Chem Lett, 2013) come the findings set out here.

Data set [1] deals with Plasmodium falciparum. Description: Antimalarial activity against chloroquine-resistant Plasmodium falciparum K1 infected in RBC by [3H]hypoxanthine incorporation assay in presence of 50 % serum. It counts as functional, organism-based.
In data set [2] the test system is Plasmodium falciparum. Description: Antimalarial activity against chloroquine-resistant Plasmodium falciparum K1 infected in RBC by [3H]hypoxanthine incorporation assay in presence of 0.5 % albumax. It counts as functional, organism-based.
The nature of data set [3]: Metabolic stability in mouse liver microsomes. It counts as ADME, Microsome. The following applies: read-out: Stability. In a few lines: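 In vitro metabolic stability was measured with a mouse liver microsomal preparation and expressed as intrinsic clearance in µl/(min mg).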
(In general: Liver microsomes are vesicles of endoplasmic reticulum, rich in cytochrome P450 enzymes.)

The test system of data set [4] is Plasmodium berghei. The data set can be described thus: Antimalarial activity against GFP-transfected Plasmodium berghei ANKA infected in mouse assessed as increase in host survival time at 100 mg/kg, po administered as single dose […]. It counts as functional. In a few lines:
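P. berghei-infected mouse model; a single oral dose of 100 mg/kg. Parasitemia was expressed relative to untreated control animals. Mean survival time in days was compared with that of untreated mice.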

In data set [5] the test system is Plasmodium berghei. Description: Antimalarial activity against GFP-transfected Plasmodium berghei ANKA infected in mouse assessed as reduction in parasitemia at 100 mg/kg, po administered as single dose measured after 72 hrs by flow cytometry. It counts as functional. Also on record: scale not given: the % may be the effect or the level left. (In general: A flow cytometer gives signals particle by particle.)

In data set [6] the test system is Plasmodium berghei. Description: Antimalarial activity against GFP-transfected Plasmodium berghei ANKA in mouse blood assessed as inhibition of schizont maturation compound incubated for 16 hrs followed by 8 hrs of [3H]hypoxanthine incorporation. It counts as functional, organism-based.
Data set [7] relates to Plasmodium falciparum. Description: Antimalarial activity against chloroquine-sensitive Plasmodium falciparum NF54 infected in RBC after 48 hrs by [3H]hypoxanthine incorporation assay in presence of 0.5 % albumax. It counts as functional, organism-based.
For data set [8], the system named is Plasmodium falciparum. The data set can be described thus: Antimalarial activity against chloroquine-sensitive Plasmodium falciparum NF54 infected in RBC after 24 hrs by [3H]hypoxanthine incorporation assay in presence of 0.5 % albumax. It counts as functional, organism-based.
In data set [9] the test system is Plasmodium falciparum. The data set can be described thus: Antimalarial activity against chloroquine-sensitive Plasmodium falciparum NF54 infected in RBC after 72 hrs by [3H]hypoxanthine incorporation assay in presence of 50 % serum. It counts as functional, organism-based.
Data set [10] relates to Plasmodium falciparum. Description: Antimalarial activity against chloroquine-sensitive Plasmodium falciparum NF54 infected in RBC after 72 hrs by [3H]hypoxanthine incorporation assay in presence of 0.5 % albumax. It counts as functional, organism-based.
Data set [11] relates to Plasmodium berghei. The data set can be described thus: Antimalarial activity against GFP-transfected Plasmodium berghei ANKA in mouse blood assessed as inhibition of schizont maturation after 72 hrs by [3H]hypoxanthine incorporation assay. It counts as functional, organism-based.
The subject of data set [12] is Plasmodium berghei. Description: Antimalarial activity against GFP-transfected Plasmodium berghei ANKA in mouse blood assessed as inhibition of schizont maturation after 48 hrs by [3H]hypoxanthine incorporation assay relative to control. It counts as functional, organism-based.

Activity calls are given as the source filed them. The rule behind the calls is not given here.

As usually defined, the IC50 is the point on the concentration scale where inhibition reaches its midpoint. Consider `CCCN(CCC)Cc1cc(CNC[C@@H](O)[C@H](Cc2ccccc2)NC(=O)c2ccc(N3CCN(C)CC3)cc2)ccc1O`, for which the IC50 in data set [1] was 9.5 nM; in data set [2], 13 nM; in [6], 140 nM; in data set [7], 50 nM; in data set [8], 69 nM; in data set [9], 42 nM. For the same molecule, the IC50 in data set [10] amounted to 65 nM. In addition, the microsomal CLint in [3] came out at 90 µL/min/mg. Further, the Survival in data set [4] came out at 7 days. The Activity in data set [5] amounted to 87%.
For `Cc1cc(Nc2ccc(C(=O)N[C@@H](Cc3ccccc3)[C@H](O)CN[C@H](C)c3ccccc3)cc2)ccn1`, the IC50 in data set [1] came out at 26 nM; in data set [2] it was 16 nM; in data set [6], 228 nM; in data set [8], 173 nM; in data set [9], 29 nM; in data set [10], 9.8 nM. For the same molecule, the microsomal CLint in [3] amounted to 69 µL/min/mg. In addition, the result in [11] and in [12] was Active. Also, in data set [4], the Survival is 3 days. In addition, in [5], the Activity is 33%.
